Compounds with a hit are over-represented: about 2.5% of the library has one in this group of screens.
HTRA1 inh – blocks human HTRA1 serine peptidase; Q92743; recombinant HTRA1, FP-rhodamine activity-based probe, fluorescence polarization; inhibition, % at 5.96 µM; actives 0.5% (n = 340,000); AID 504803; in the data active = inhibition above about 36%;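 also: 0% = enzyme with DMSO and 100% = wells lacking enzyme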
mABHD4 FP – inhibitors of mouse ABHD4; Q8VD66; AID 720543; inhibition, % at 8.92 µM; actives 0.54% (n = 370,000); purified mABHD4, FP-Rh probe fluorescence polarization;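 active = inhibition exceeding the mean over every tested compound plus 3 SD, cut at about 30% in these data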;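 also: 0% = plate median of compound wells and 100% = S159A mutant with DMSO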
Target sequence (Q8VD66 whole entry, looked up): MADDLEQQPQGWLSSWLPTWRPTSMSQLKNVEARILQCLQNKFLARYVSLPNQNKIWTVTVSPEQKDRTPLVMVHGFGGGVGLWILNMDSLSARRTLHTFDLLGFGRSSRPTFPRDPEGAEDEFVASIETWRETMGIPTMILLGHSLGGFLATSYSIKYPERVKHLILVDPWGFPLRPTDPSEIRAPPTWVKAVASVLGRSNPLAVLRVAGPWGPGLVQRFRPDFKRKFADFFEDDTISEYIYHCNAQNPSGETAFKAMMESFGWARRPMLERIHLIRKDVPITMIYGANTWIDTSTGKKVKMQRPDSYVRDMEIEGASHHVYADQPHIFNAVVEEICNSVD
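Material: mouse ABHD4 enzyme, wild type; Benchmarks: S159A mutant high control, sample median low control; Buffer or medium: HEPES pH 7.0, NaCl, Pluronic buffer; Signal: fluorescence polarization; Read-out: percent inhibition of probe binding, normalized to plate controls; Timing: pre-incubation 45 min, probe exposure 60 min, at 25 °C; Dosing: 8.92 µM, single dose.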
PRMT1 inh – PRMT1 (human) inhibition, primary screen. actives 1.3% (n = 370,000). Q99873. AID 652257. inhibition, % at 2.79 µM. recombinant PRMT1, activity-based probe fluorescence polarization;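 active = inhibition above about 21% made by adding two undisclosed values, limit read from the data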
Target sequence (Q99873 whole entry, looked up): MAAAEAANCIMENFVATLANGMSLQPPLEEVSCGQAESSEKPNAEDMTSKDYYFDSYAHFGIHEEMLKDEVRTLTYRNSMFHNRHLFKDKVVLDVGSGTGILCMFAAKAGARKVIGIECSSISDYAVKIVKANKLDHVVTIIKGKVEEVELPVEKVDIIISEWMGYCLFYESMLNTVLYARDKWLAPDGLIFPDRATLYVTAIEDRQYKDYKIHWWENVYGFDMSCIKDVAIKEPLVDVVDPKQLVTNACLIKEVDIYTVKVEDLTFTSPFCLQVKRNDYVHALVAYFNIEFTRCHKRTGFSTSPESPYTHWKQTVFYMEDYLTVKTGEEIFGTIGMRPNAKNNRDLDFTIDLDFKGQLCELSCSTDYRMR
SIAE inh – inhibitors of human sialic acid acetylesterase SIAE. Q9HAT2. SIAE FP-Rh probe binding, fluorescence polarization. inhibition, % at 9.66 µM. actives 0.69% (n = 370,000). AID 1053197;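 active = inhibition above a cutoff: mean of compounds within the control limits plus 3 SD of those, cut at about 17% in these data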;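 also: 0% = plate median of compound wells and 100% = probe without SIAE protein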
TCR CD3 inh – human TCR-CD3 binding inhibition; actives 0.37% (n = 360,000); AID 651800; inhibition, % at 9.4 µM; TAMRA-labeled TCR probe fluorescence, biochemical;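 also: recombinant mutant TCR 2C K166C tagged with TAMRA read by polarization; 0% = receptor in buffer alone and 100% = receptor with positive control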
HTRA1 inh conf – confirmation of human HTRA1 inhibitors; shares compounds with HTRA1 inh; recombinant HTRA1, FP-rhodamine activity-based probe, fluorescence polarization; inhibition, % at 5.96 µM; actives 66% (n = 1,600); AID 540248;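 active = mean inhibition over three repeats above a set limit taken from the earlier primary screen, cut at about 37% in these data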;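 also: 0% = HTRA1 with DMSO and 100% = wells lacking HTRA1; inhibitors block probe binding so polarization drops and inhibition rises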
BSA probe FL – interferes with TAMRA-BSA probe, flagging TCR-CD3 hits; shares compounds with TCR CD3 inh; TAMRA-labeled BSA probe fluorescence counterscreen; actives 10% (n = 1,200); inhibition, % at 9.4 µM; in the data active = inhibition above about 23%;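 also: 0% = buffer low control and 100% = reference high control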
TCR-CD3 inh conf – TCR-CD3 interaction inhibition, confirmation; shares compounds with TCR CD3 inh; TAMRA-labeled TCR probe fluorescence binding assay; inhibition, % at 9.4 µM; actives 48% (n = 1,200)
PRMT1 inh conf – confirmation of human PRMT1 inhibitors. actives 42% (n = 3,300). inhibition, % at 2.79 µM. shares compounds with PRMT1 inh. recombinant His-PRMT1, activity-based probe fluorescence polarization. AID 687036;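 active = mean inhibition across replicates above the hit cutoff derived for the earlier primary screen, cut at about 22% in these data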
mABHD4 conf – confirmation of mouse ABHD4 inhibitors; shares compounds with mABHD4 FP; purified mABHD4, FP-Rh probe fluorescence polarization; inhibition, % at 8.92 µM; actives 55% (n = 1,800);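 active = mean inhibition across replicates above the hit cutoff set in the primary screen, cut at about 30% in these data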;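 also: 0% = wild-type ABHD4 with DMSO and 100% = catalytically dead S159A mutant with DMSO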
SIAE confirm – confirmation of human SIAE inhibitors. shares compounds with SIAE inh. SIAE FP-Rh activity-based probe, fluorescence polarization. AID 1117263. inhibition, % at 9.66 µM. actives 13% (n = 2,300);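 active = mean inhibition of the replicates above the hit cutoff set in the primary screen, cut at about 17% in these data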;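 also: 0% = SIAE with DMSO and probe and 100% = probe without SIAE; inhibitors lower polarization as more probe stays unbound to SIAE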
An asterisk follows results filed as active; nt = not tested or not shown. Rule as the data show it, unless noted: active = inhibition above about 19%; inactive = the rest.

SMILES	HTRA1 inh	mABHD4 FP	PRMT1 inh	SIAE inh	TCR CD3 inh	HTRA1 inh conf	BSA probe FL	TCR-CD3 inh conf	mABHD4 conf	SIAE confirm	others
Cc1cc2nc3ccc(N(C)C)cc3nc2cc1N	66*	57*	70*	30*	93*	60*	48*	72*	24	32*
COc1cccc(C=NNC(=O)c2ccncc2)c1O	6	8	-1	0	-1	nt	nt	nt	nt	nt
COC(=O)[C@]12C[C@H](CC(=O)NCc3ccc(C)o3)C(=O)N(Cc3ccc(Cl)cc3Cl)C1=C[C@H](COCc1ccccc1)O[C@@H]2C	nt	-10	2	-2	nt	nt	nt	nt	nt	nt
Cc1cc2nc3c(=O)[nH]c(=S)[nH]c3nc2cc1NC(=O)C(F)(F)F	46*	65*	165*	21*	70*	3	-2	9	18	8
O=C1C=CC(=O)c2c(O)c(CO)c(CO)c(O)c21	46*	62*	50*	53*	78*	57*	-3	59*	nt	44*
CCOc1c(Cl)cc(CNc2ccc(N3CCCC3)cc2)cc1OC	50*	24	5	21*	7	16	nt	nt	nt	11
Cc1nc(SCC(=O)N2CCN(C(=O)c3ccco3)CC2)c2c(C)c(C)sc2n1	0	-5	2	4	4	nt	nt	nt	nt	nt
Oc1c(Br)cc(Br)cc1/C=N/NC(=S)N[C@H]1CC2C=CC1C2 (stereo partly specified)	57*	38*	-5	24*	32*	63*	-12	38*	43*	24*
O=C1C(Cl)=C(N2CCCCCC2)C(=O)N1c1ccc(Cl)cc1	-22	3	11	-3	-3	nt	nt	nt	nt	nt
CN(c1ccccc1)S(=O)(=O)c1cccc(NC(=O)CSc2nncs2)c1	-9	3	1	-2	1	nt	nt	nt	nt	nt
Nc1ccc(Nc2ccccc2)c(S(=O)(=O)O)c1	58*	63*	37*	10	22*	15	-3	9	44*	nt	PRMT1 inh conf=13
COc1cc(OC)c(C2Nc3cccc4cccc(c34)N2)c(OC)c1	52*	50*	21	21*	-3	19	nt	nt	36*	7
COc1cc(NC(=O)c2ccccn2)ccc1NC(=O)c1ccccc1Cl	nt	-2	-2	-4	nt	nt	nt	nt	nt	nt
COc1cc(C(=O)Nc2scc(-c3ccccc3)c2C(=O)O)cc(OC)c1OC	-1	-10	5	8	-7	nt	nt	nt	nt	nt
CCCn1nnc(NC(=O)/C=C/c2ccco2)n1	2	-1	1	3	12	nt	nt	nt	nt	nt
CC(C)C[C@@H]1COc2cccc(NCCO)c2S(=O)(=O)N1	nt	0	-1	-2	7	nt	nt	nt	nt	nt
CCCc1c(Cc2cccc(F)c2)ncn1CCc1ccccc1OC	nt	7	1	1	6	nt	nt	nt	nt	nt
O=C1C(NS(=O)(=O)c2cccs2)=C(N2CCN(c3cccc(C(F)(F)F)c3)CC2)C(=O)c2ccccc21	45*	43*	10	3	0	69*	nt	nt	70*	nt
COc1ccc(/C=N\NC(=O)c2cc(O)c(O)c(O)c2)cc1CN1CCN(c2ccc(F)cc2)CC1	83*	29	7	30*	23*	78*	-8	23*	nt	-7
COc1cccc(NC(=O)CSc2nnc(-c3ccco3)c(-c3ccco3)n2)c1	39*	46*	47*	20*	20*	-6	nt	nt	25	4
Cc1ccc(-c2nc3ccc(C(=O)O)cc3nc2-c2ccc(C)cc2)cc1	-6	-3	2	-5	-7	nt	nt	nt	nt	nt
COC(=O)[C@]12CCCCC=C1N(Cc1ccc(OC)cc1)C(=O)[C@@H]2CC(=O)N1CCN(C(=O)C2CC2)CC1	nt	0	-7	-2	nt	nt	nt	nt	nt	nt
CC(C)CNC(=O)OCc1cn(Cc2ccc(F)c(F)c2)nn1	nt	-3	-3	-5	nt	nt	nt	nt	nt	nt
O=C1C=C(N2CCOCC2)c2cccc3cccc1c23	43*	83*	102*	47*	79*	8	7	3	2	-2	PRMT1 inh conf=-2
O=[N+]([O-])c1ccc(N/N=C/c2ccc[nH]2)cc1	45*	-13	6	18*	-17	57*	nt	nt	nt	-4
SMILES	HTRA1 inh	mABHD4 FP	PRMT1 inh	SIAE inh	TCR CD3 inh	HTRA1 inh conf	BSA probe FL	TCR-CD3 inh conf	mABHD4 conf	SIAE confirm	others
O=c1ccc2c(-c3ccccc3)c3ccc(O)cc3oc-2c1	60*	43*	90*	36*	-40	61*	nt	nt	81*	36*
O=C(N/N=C/c1ccc(O)c2ncccc12)c1cccc(Br)c1	67*	9	-4	29*	0	59*	nt	nt	nt	13
C(=N\Nc1nc2ccccc2[nH]1)/c1c[nH]c2ccccc12	38*	14	1	21*	4	21	nt	nt	nt	33*
CCCC1CCC2(CC1)CCC2OC(=S)Nc1ccc(Cl)cc1 (stereo unspecified)	nt	-11	-2	4	nt	nt	nt	nt	nt	nt
Cn1c(Cc2cccs2)nnc1SCC(=O)Nc1ccc(OCc2ccccc2)cc1	nt	0	-5	2	nt	nt	nt	nt	nt	nt
CC(=O)Nc1ccc(S(=O)(=O)NC2=C(N3CCN(c4ccc(F)cc4)CC3)C(=O)c3ccccc3C2=O)cc1	55*	22	0	25*	0	71*	nt	nt	nt	24*
Cc1cc(C)c2cc3c(N)c(C(=O)N4CCc5ccccc5C4)sc3nc2c1	-20	-8	4	-5	7	nt	nt	nt	nt	nt
COc1cc2c(cc1OC)/C(=C/C(=O)N1CCOCC1)NC(C)(C)C2	nt	0	21	1	4	nt	nt	nt	nt	nt
COc1ccc(/C=N/NC(=O)c2cc(O)c(O)c(O)c2)cc1Cn1cc([N+](=O)[O-])cn1	72*	28	12	46*	63*	82*	-10	78*	nt	2
O=[N+]([O-])c1cc(Br)c(O)c(C=Nc2ccc(N3CCOCC3)cc2)c1	40*	45*	9	29*	49*	1	nt	nt	7	-2
Cc1nnc(NC(=O)C2CC(=O)N(c3ccc4c(c3)OCCO4)C2)s1 (stereo unspecified)	3	1	-5	-4	0	nt	nt	nt	nt	nt
COCCCNC(=O)c1oc(=O)c2ccccc2c1-c1ccc(C)cc1	nt	5	-2	0	nt	nt	nt	nt	nt	nt
Cc1[nH]n(-c2ncc(-c3ccccc3)s2)c(=O)c1C(c1ccc(Br)cc1)C(C#N)C#N (stereo unspecified)	39*	51*	3	24*	4	30	nt	nt	43*	10
CCN(CC)C(=O)CC[C@@H]1CC[C@]2(CCCN(Cc3ccccc3)C2)O1	nt	-8	3	-3	nt	nt	nt	nt	nt	nt

From PubChem
